Each structure is given as a SMILES string. Activity calls are given as the source filed them. The rule behind the calls is not given here.

Data set [1] relates to Pseudomonas aeruginosa PAO1. In words: Inhibition of PqsR in Pseudomonas aeruginosa PAO1 harboring GFP fused pqsA at 125 ug/ml measured every 15 mins for 6 to 8 hrs by reporter assay relative to control. As to conditions: dose 125.0 µg/ml, time 6-8 hrs. The gist of the method:
(§1)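 PAO1 carrying PqsR-regulated pqsA promoter–gfp fusion; overnight culture in Mueller Hinton broth exposed to serially diluted compounds (40 mM DMSO stocks, diluted in medium) at 37 °C with intermittent shaking. GFP fluorescence and OD600 read every 15 min for at least 6–8 h; fluorescence normalised to OD600. Negative control: medium with 1.25% DMSO. Run in triplicate.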

Data set [2] is described as follows: Inhibition of PqsR in Pseudomonas aeruginosa PAO1 harboring GFP fused pqsA measured every 15 mins for 6 to 8 hrs by reporter assay. The gist of the method: as §1
Data set [3] relates to Pseudomonas aeruginosa. In words: Antibiofilm activity against Pseudomonas aeruginosa PAO1 assessed as decrease in bacterial co-aggregation at 150 to 400 uM measured after 24 hrs by phase contrast microscopic analysis. As to conditions: dose 150-400 µM. It counts as functional, organism-based. The essentials:
(§2)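 Overnight TSB cultures resuspended to OD600 0.1 ± 0.02 in TSB. Biofilms grown 24 h at 37 °C, 100 rpm with compound at 250 µM or DMSO control. Washed twice with PBS to remove loosely adhered cells. Imaged by phase contrast microscopy to assess biofilm morphology and aggregation.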

Data set [4] concerns Pseudomonas aeruginosa. Nature of the data set: Antibiofilm activity against Pseudomonas aeruginosa PAO1 assessed as reduction in biomass at 250 to 400 uM measured after 48 hrs by crystal violet staining based assay relative to control. In kind it is functional. As to conditions: dose 250-400 µM. The gist of the method:
(§3)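 Biofilms started from TSB-grown cultures at OD600 0.1 ± 0.02 with compound (250 and 400 µM) or DMSO control. Incubated 48 h at 37 °C, 100 rpm, then washed with PBS. Stained with 0.1% (w/v) crystal violet for 1 h at 37 °C, 150 rpm, washed three times and dried. Dye dissolved in 80% ethanol and read at OD550. Biomass expressed as % decrease versus DMSO control, set at 100%.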

In data set [5] the test system is Pseudomonas aeruginosa. In words: Antibiofilm activity against Pseudomonas aeruginosa PAO1 assessed as decrease in bacterial co-aggregation at 150 to 400 uM measured […] by microscopic analysis (reference value: 26 %). It counts as functional. On the set-up: scale not given: the % may be the effect or the level left. As to conditions: dose 150-400 µM.
For data set [6], the system named is Pseudomonas aeruginosa. In words: Antibiofilm activity against Pseudomonas aeruginosa ATCC 25619 assessed as reduction in biomass at 250 to 400 uM measured after 48 hrs by crystal violet staining based assay relative to control. It counts as functional. As to conditions: dose 250-400 µM. The essentials: as §3
For data set [7], the system named is Pseudomonas aeruginosa. In words: Antibiofilm activity against Pseudomonas aeruginosa ATCC 25619 assessed as decrease in bacterial co-aggregation at 150 to 400 uM measured […] by microscopic analysis (reference value: 23 %). On the set-up: scale not given: the % may be the effect or the level left. As to conditions: dose 150-400 µM. It counts as functional.

In data set [8] the test system is Pseudomonas aeruginosa. In words: Antibiofilm activity against Pseudomonas aeruginosa ATCC 25619 assessed as decrease in bacterial co-aggregation at 150 to 400 uM measured after 24 hrs by phase contrast microscopic analysis. As to conditions: dose 150-400 µM. It counts as functional, organism-based. The gist of the method: as §2
A short description of data set [9]: Inhibition of planktonic growth of Pseudomonas aeruginosa PAO1 up to 125 ug/ml incubated for 24 hrs. As to conditions: dose <=125 µg/ml. The gist of the method: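 PAO1 at 5×10^5 CFU/mL in MHB. Compound added from 10 mg/mL DMSO stock, up to 125 µg/mL final. Incubated 24 h at 37 °C with intermittent agitation, OD600 read every 15 min. DMSO (1.25%) as control. One experiment per compound with three technical replicates.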

On to `O=C1C=C(c2ccc(F)cc2)/C(=C/Sc2ccc(Cl)cc2)N1`, for which the inhibition in data set [1] came to 46%. In data set [1], `O=C1C=C(c2ccc(Br)cc2)/C(=C/Sc2ccc(Cl)cc2)N1` displayed an inhibition of 33%. In data set [1], `O=C1C=C(c2ccccc2F)/C(=C/Sc2ccc(Cl)cc2)N1` gave an inhibition of 55%. `O=C1C=C(c2ccccc2)/C(=C/Sc2ccccn2)N1` registered an inhibition in [1] of 53%.

On to `CCCS/C=C1\NC(=O)C=C1c1ccccc1F`, for which, in [1], the inhibition came to 7%.

`CCCS/C=C1\NC(=O)C=C1c1ccc(Cl)cc1`: the inhibition in [1] was 59%. Half-maximal inhibition in data set [2] (IC50) required 90 µM.

With `O=C1C=C(c2ccccc2)/C(=C/Sc2ccccc2)N1`, the inhibition in data set [1] stood at 52%.

Take `O=C1C=C(c2ccc(F)cc2)/C(=C/Sc2ccccc2)N1`: in data set [1], the inhibition came out at 45%. On to `CCCS/C=C1\NC(=O)C=C1c1ccccc1`, for which the inhibition in data set [1] was 20%. `O=C1C=C(c2cccc(F)c2)/C(=C/Sc2ccccn2)N1` gave an inhibition in [1] of 47%.

Compound `O=C1C=C(c2ccc(Cl)cc2)/C(=C/Sc2ccccc2)N1` registered an inhibition in data set [1] of 45%. `O=C1C=C(c2ccc(Cl)cc2)/C(=C/Sc2ccccn2)N1` displayed an inhibition in data set [1] of 18%. Consider `O=C1C=C(c2ccc(Br)cc2)/C(=C/Sc2ccccn2)N1`, for which the inhibition in data set [1] was 20%.

`O=C1C=C(c2ccc(Cl)cc2)/C(=C/Sc2ccc(Cl)cc2)N1` registered an inhibition in data set [1] of 36%. As to `O=C1C=C(c2ccc(F)cc2)/C(=C/Sc2ccccn2)N1`, the outcome in the data set on Pseudomonas aeruginosa [3] and with Pseudomonas aeruginosa [8] was Active. The compound further came in with an inhibition in [1] of 63%. Moreover, the “inhibition (INH)” value in the data set on Pseudomonas aeruginosa [4] and in the data set on Pseudomonas aeruginosa [6] was 20% throughout. Further, the Activity with Pseudomonas aeruginosa [5] is recorded as 13%; with Pseudomonas aeruginosa [7] it was 11%. Further, the “growth inhibition (GI)” value in data set [9] was “Non-Toxic”. The same compound came in with an IC50 in [2] of 32 µM. In data set [1], `O=C1C=C(c2ccccc2)/C(=C/Sc2ccc(Cl)cc2)N1` showed an inhibition of 43%. As to `CCCS/C=C1\NC(=O)C=C1c1ccc(Br)cc1`, the result in the data set on Pseudomonas aeruginosa [3] and in the data set on Pseudomonas aeruginosa [8] was Active. Besides, the inhibition in [1] worked out at 62%. The “inhibition (INH)” value in the data set with Pseudomonas aeruginosa [4] and in the data set with Pseudomonas aeruginosa [6] was 20% each time. The figures for the Activity in the data set with Pseudomonas aeruginosa [5] and in the data set with Pseudomonas aeruginosa [7] were 13% and 11%, respectively. In addition, the “growth inhibition (GI)” value in data set [9] is given as “Non-Toxic”. This compound also came in with an IC50 in [2] of 100 µM. For the compound `O=C1C=C(c2ccc(Br)cc2)/C(=C/Sc2ccccc2)N1`, the inhibition in data set [1] stood at 52%. Regarding `O=C1C=C(c2ccccc2F)/C(=C/Sc2ccccc2)N1`, the inhibition in data set [1] was 42%. Take `O=C1C=C(c2ccccc2F)/C(=C/Sc2ccccn2)N1`: the inhibition in data set [1] was determined as 40%.
